Drawing on ChEMBL document CHEMBL2163271, “Antitumor agents 295. E-ring hydroxylated antofine and cryptopleurine analogues as antiproliferative agents: design, synthesis, and mechanistic studies” (J Med Chem, 2012), this text covers IC50 and Activity for 21 compounds.

Assay [1] deals with DU-145. Kind of assay: Cytotoxicity against human DU145 cells after 2 hrs by methylene blue staining-based spectrophotometric analysis. It is filed as functional, cell-based. The note with it: DU-145, 2 h.
The subject of assay [2] is KB. Briefly: Cytotoxicity against human KB cells after 2 hrs by methylene blue staining-based spectrophotometric analysis. It is filed as functional, cell-based.
Assay [3] concerns A549. Briefly: Cytotoxicity against human A549 cells after 2 hrs by methylene blue staining-based spectrophotometric analysis. It is filed as functional, cell-based. Particulars: A549, 2 h.
Assay [4] can be described thus: Cytotoxicity against human KBVIN cells overexpressing P-gp after 2 hrs by methylene blue staining-based spectrophotometric analysis. It is filed as functional, cell-based.
For assay [5], the system named is A549. Briefly: Downregulation of cyclin D protein expression in human A549 cells at 3.6 to 100 nM after 48 hrs by Western blot analysis. It is filed as functional, cell-based. A general note: In western blotting, separated proteins are transferred to a membrane and probed.
In assay [6] the test system is A549. Kind of assay: Downregulation of HSP90 protein expression in human A549 cells at 3.6 to 100 nM after 48 hrs by Western blot analysis. Format: functional, cell-based. The essentials:
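A549 cells treated with graded compound concentrations for 48 h. Whole-cell extracts were immunoblotted with antibody against HSP90.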

The test system of assay [7] is MRC5. Briefly: Cytotoxicity against human MRC5 cells assessed as cell viability after 48 hrs by SRB assay. Format: functional, cell-based. Particulars: MRC5, 48 h.
Assay [8] concerns PC-9. Briefly: Cytotoxicity against human PC9 cells assessed as cell viability after 48 hrs by SRB assay. Format: functional, cell-based. Particulars: PC-9, 48 h. The essentials:
(§1)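 Human NSCLC lines (CL1-0, CL1-5, PC9, PC9IR) exposed to increasing compound concentrations for 48 h. Growth read by sulforhodamine B (SRB) staining, with IC50 in nM taken from the dose-response.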
(In general: Sulforhodamine B stains cellular protein and so reports cell mass.)

In assay [9] the test system is A549. Kind of assay: Downregulation of beta-catenin protein expression in human A549 cells at 3.6 to 100 nM after 48 hrs by Western blot analysis.
For assay [10], the system named is HCT-8. Kind of assay: Cytotoxicity against human HCT8 cells after 2 hrs by methylene blue staining-based spectrophotometric analysis. Format: functional, cell-based. Particulars: HCT-8, 2 h.
The subject of assay [11] is A549. Kind of assay: Cytotoxicity against human A549 cells assessed as cell viability after 48 hrs by SRB assay. The note with it: A549, 48 h. It is filed as functional, cell-based.
A short description of assay [12]: Cytotoxicity against human CL1-5 cells assessed as cell viability after 48 hrs by SRB assay. It is filed as functional, cell-based. Particulars: CL1-5, 48 h. The procedure, abridged:
as §1

The nature of assay [13]: Cytotoxicity against human CL1-0 cells assessed as cell viability after 48 hrs by SRB assay. The note with it: CL1-0, 48 h. Format: functional, cell-based. The essentials: as §1
A short description of assay [14]: Cytotoxicity against human PC9IR cells assessed as cell viability after 48 hrs by SRB assay. It is filed as functional, cell-based. The procedure, abridged: as §1
Assay [15] has as its system SK-BR-3. Kind of assay: Cytotoxicity against human SKBR3 cells after 2 hrs by methylene blue staining-based spectrophotometric analysis. Format: functional, cell-based. Particulars: SK-BR-3, 2 h.

pIC50: −log10 of the molar value. Activity calls are given as the source filed them. The rule behind the calls is not given here.

A word on the pIC50: it is the IC50 on a negative log10 scale, so that one unit is a factor of ten. Take `COc1ccc2c3c(c4cc(OC)c(OC)cc4c2c1)C[C@H]1C[C@@H](O)CN1C3`: the pIC50 is 6.15 in [1], 6.11 in assay [2], 6.21 in [3] and 6.19 in assay [4].

Take `COc1ccc2c3c(c4cc(OC)c(OC)cc4c2c1)C[C@H]1C[C@H](OC)CCN1C3`: the pIC50 in assay [1] is 7.25; in [2] it was 7.00; in assay [3] it was 7.60; in [4] it was 7.18.

As for `COc1ccc2c3c(c4cc(OC)c(OC)cc4c2c1)C[C@H]1CCCCN1C3` [CRYPTOPLEURINE], the outcome in assay [5], in [6] and in [9] was Active. Also, the pIC50 in assay [1] was 8.80; in [7], 7.85; in assay [2] it was 8.82; in [8], 8.26; in assay [10] it was 8.72; in [11], 8.72. For the same compound, the pIC50 in assay [12] is 8.74; in assay [3], 8.86; in assay [13], 8.30; in assay [14] it was 8.17.

`COC1=C[C@@H]2Cc3c(c4ccc(OC)cc4c4cc(OC)c(OC)cc34)CN2C1`: the pIC50 in assay [1] is 4.99; in assay [2], 4.92; in [3], 5.22; in [4], 5.58.

On to `COc1ccc2c3c(c4cc(OC)c(OC)cc4c2c1)C[C@H]1C[C@@H](O)CCN1C3`, for which the pIC50 in assay [1] is 7.23; in [2] it was 7.37; in assay [15], 6.53; in [3], 7.14; in assay [4], 7.11.

In the case of `COc1ccc2c3c(c4cc(OC)c(OC)cc4c2c1)C[C@H]1C[C@H](O)[C@@H](O)CN1C3`, the pIC50 in assay [1] is 6.22; in assay [2], 6.08; in [3] it was 6.26; in assay [4] it was 5.66.

Regarding `COc1ccc2c3c(c4cc(OC)c(OC)cc4c2c1)C[C@H]1[C@@H](O)CCCN1C3`, the negative logarithm of the IC50 (pIC50) in [1] was 7.48; in assay [2], 7.60; in [3], 8.00; in assay [4] it was 7.60.

In the case of `COc1ccc2c3c(c4cc(OC)c(OC)cc4c2c1)C[C@H]1COCCN1C3`, the pIC50 was 6.60 in assay [7] and 7.40 in assay [11].

Take `COc1ccc2c3c(c4cc(OC)c(OC)cc4c2c1)C[C@H]1CC(=O)CN1C3`: the pIC50 in [1] is 6.15; in [2], 6.30; in assay [3] it was 6.54; in assay [4], 6.37.

With `COc1ccc2c3c(c4cc(OC)c(OC)cc4c2c1)C[C@H]1CC[C@H](O)CN1C3`, the pIC50 in assay [1] was 5.65; in assay [2], 5.65; in assay [15] it was 5.19; in assay [3], 5.60; in [4] it was 5.51.

For the compound `COc1ccc2c3c(c4cc(OC)c(OC)cc4c2c1)C[C@H]1[C@@H](O)CCN1C3`, the pIC50 in [1] was 5.49; in assay [2] it was 5.74; in [3], 5.55; in assay [4], 5.47.

As for `COc1ccc2c3c(c4cc(OC)c(OC)cc4c2c1)C[C@H]1C[C@H](O)CN1C3`, the pIC50 was 5.74 in assay [1], 5.74 in [2], 5.64 in assay [3] and 5.66 in assay [4].

Compound `COc1ccc2c3c(c4cc(OC)c(OC)cc4c2c1)C[C@H]1CCCN1C3` [(-)-ANTOFINE] showed a pIC50 in assay [4] of 7.60.

Take `COc1ccc2c3c(c4cc(OC)c(OC)cc4c2c1)C[C@H]1[C@H](O)CCCN1C3`: the pIC50 in [1] is 6.70; in [2], 6.52; in assay [3], 7.16; in assay [4], 6.92.

Consider `COc1ccc2c3c(c4cc(OC)c(OC)cc4c2c1)C[C@H]1CC(=O)CCN1C3`, for which the pIC50 in assay [1] was 7.35; in assay [2] it was 7.30; in assay [3], 7.55; in assay [4], 7.37.

As for `COc1ccc2c3c(c4cc(OC)c(OC)cc4c2c1)C[C@H]1C[C@@H](O)[C@H](O)CN1C3`, the pIC50 in [1] is 5.77; in [2], 4.76; in assay [3] it was 4.84; in assay [4], 4.90.

As for `COc1ccc2c3c(c4cc(OC)c(OC)cc4c2c1)C[C@H]1CC[C@@H](O)CN1C3`, the negative logarithm of the IC50 (pIC50) in [1] is 7.18; in [2], 7.48; in assay [15], 6.46; in assay [3], 7.09; in assay [4], 7.35.

With `COc1ccc2c3c(c4cc(OC)c(OC)cc4c2c1)C[C@H]1[C@H](O)CCN1C3`, the pIC50 in assay [1] was 6.07; in assay [2], 6.30; in assay [3], 6.57; in assay [4], 6.19.

Turning to `COc1ccc2c3c(c4cc(OC)c(OC)cc4c2c1)C[C@H]1CCC(=O)CN1C3`, the pIC50 in assay [1] was 5.77; in [2], 6.13; in assay [15], 5.48; in assay [3] it was 6.04; in assay [4] it was 5.83.

As for `CC[C@@]1(O)CCN2Cc3c(c4cc(OC)c(OC)cc4c4cc(OC)ccc34)C[C@H]2C1`, the pIC50 in [1] was 6.11; in assay [2] it was 6.04; in assay [3], 6.00; in [4], 6.06.

Turning to `COc1ccc2c3c(c4cc(OC)c(OC)cc4c2c1)C[C@H]1C[C@@H](OC)CCN1C3`, the pIC50 was 5.45 in assay [1], 5.28 in [2], 5.15 in assay [3] and 5.43 in assay [4].
